pEC50, pIC50: −log10 of the molar value.
target: T1, Cannabinoid receptor 1 (Homo sapiens, UniProt P21554); assay: Agonist activity at human CB1-receptor expressed in CHO-K1 cells coexpressing G-alpha16 by Fluo-4-AM dye based calcium mobilization assay; assay type: cell-based; details: cho-k1
T1 sequence (P21554 whole entry): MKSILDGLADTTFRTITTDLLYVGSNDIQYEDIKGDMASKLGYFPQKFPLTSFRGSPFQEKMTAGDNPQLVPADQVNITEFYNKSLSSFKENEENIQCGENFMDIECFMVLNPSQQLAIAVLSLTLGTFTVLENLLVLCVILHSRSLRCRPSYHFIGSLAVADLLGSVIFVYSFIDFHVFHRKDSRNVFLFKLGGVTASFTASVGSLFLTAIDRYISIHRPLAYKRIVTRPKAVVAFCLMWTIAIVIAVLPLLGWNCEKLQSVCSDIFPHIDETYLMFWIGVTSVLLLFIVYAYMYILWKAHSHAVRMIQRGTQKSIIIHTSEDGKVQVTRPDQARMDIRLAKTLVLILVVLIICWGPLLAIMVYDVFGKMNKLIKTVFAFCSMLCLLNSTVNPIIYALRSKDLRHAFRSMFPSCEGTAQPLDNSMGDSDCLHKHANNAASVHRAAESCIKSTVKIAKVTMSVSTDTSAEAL

Row | SMILES | EC50
1 | CCCCCn1c(C(=O)NC23CC4CC(CC(C4)C2)C3)cc2cccnc21 | Not Active
2 | O=C(NC12CC3CC(CC(C3)C1)C2)c1cn(CCN2CCOCC2)c2ccncc12 | Not Active
3 | CCCCCn1c(C(=O)NC23CC4CC(CC(C4)C2)C3)cc2cnccc21 | Not Active
4 | O=C(NC12CC3CC(CC(C3)C1)C2)c1nc2ccccc2n1CCN1CCOCC1 | Not Active
5 | CCCCCn1c(C(=O)NC23CC4CC(CC(C4)C2)C3)nc2ccccc21 | Not Active
6 | O=C(NC12CC3CC(CC(C3)C1)C2)c1cc2ncccc2n1CCN1CCOCC1 | Not Active
7 | O=C(NC12CC3CC(CC(C3)C1)C2)c1cc2ncccc2[nH]1 | Not Active
8 | CCCCCn1c(C(=O)NC23CC4CC(CC(C4)C2)C3)cc2ncccc21 | Not Active
9 | O=C(NC12CC3CC(CC(C3)C1)C2)c1c[nH]c2ncccc12 | Not Active
10 | O=C(NC12CC3CC(CC(C3)C1)C2)c1c[nH]c2ccncc12 | Not Active
11 | O=C(NC12CC3CC(CC(C3)C1)C2)c1cc2cccnc2[nH]1 | Not Active

target: T2, Cannabinoid receptor 2 (Homo sapiens, UniProt P34972); assay: Agonist activity at human CB2-receptor expressed in CHO-K1 cells coexpressing G-alpha16 by Fluo-4-AM dye based calcium mobilization assay; assay type: functional, cell-based; details: cho-k1
T2 sequence (P34972 whole entry): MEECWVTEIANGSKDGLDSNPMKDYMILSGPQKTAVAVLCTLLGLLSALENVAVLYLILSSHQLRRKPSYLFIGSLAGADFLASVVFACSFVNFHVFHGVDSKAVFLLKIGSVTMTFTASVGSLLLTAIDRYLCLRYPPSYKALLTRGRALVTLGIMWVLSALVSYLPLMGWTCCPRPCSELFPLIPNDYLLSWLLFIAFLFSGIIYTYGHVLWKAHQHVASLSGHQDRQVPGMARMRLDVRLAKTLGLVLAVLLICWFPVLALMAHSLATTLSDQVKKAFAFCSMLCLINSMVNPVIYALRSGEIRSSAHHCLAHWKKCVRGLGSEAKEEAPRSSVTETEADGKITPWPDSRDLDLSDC

Row | SMILES | EC50
12 | O=C(NC12CC3CC(CC(C3)C1)C2)c1cn(CCN2CCOCC2)c2ccncc12 | Not Active
13 | CCCCCn1c(C(=O)NC23CC4CC(CC(C4)C2)C3)cc2cnccc21 | Not Active
14 | O=C(NC12CC3CC(CC(C3)C1)C2)c1nc2ccccc2n1CCN1CCOCC1 | Not Active
15 | O=C(NC12CC3CC(CC(C3)C1)C2)c1cc2ncccc2n1CCN1CCOCC1 | Not Active
16 | O=C(NC12CC3CC(CC(C3)C1)C2)c1c[nH]c2ncccc12 | Not Active
17 | O=C(NC12CC3CC(CC(C3)C1)C2)c1c[nH]c2ccncc12 | Not Active

same assay, conditions: read-out: EC50

Row | SMILES | pEC50
18 | CCCCCn1c(C(=O)NC23CC4CC(CC(C4)C2)C3)cc2cccnc21 | 6.04
19 | CCCCCn1c(C(=O)NC23CC4CC(CC(C4)C2)C3)nc2ccccc21 | 6.49
20 | O=C(NC12CC3CC(CC(C3)C1)C2)c1cc2ncccc2[nH]1 | 6.23
21 | CCCCCn1c(C(=O)NC23CC4CC(CC(C4)C2)C3)cc2ncccc21 | 6.66
22 | O=C(NC12CC3CC(CC(C3)C1)C2)c1cc2cccnc2[nH]1 | 6.54

target: T2, Cannabinoid receptor 2; assay: Agonist activity at human CB2-receptor expressed in CHO-K1 cells coexpressing G-alpha16 assessed as maximum efficacy by Fluo-4-AM dye based calcium mobilization assay relative to CP55940; assay type: functional, cell-based; details: not given
Procedure, shortened: (§1)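 CHO-K1 cells stably co-expressing Gα16 and human CB1 or CB2, seeded 24 h. Loaded with 2 μM fluo-4 AM in HBSS (with sulfinpyrazone, pH 7.4) at 37 °C for 45 min. Compound added and calcium fluorescence recorded (ex 485/em 525 nm). CP55940 positive control, DMSO negative control. Compounds with >50% activation at 10 μM got eight-point curves in triplicate, sigmoidal fit for EC50.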

Row | SMILES | Emax
23 | CCCCCn1c(C(=O)NC23CC4CC(CC(C4)C2)C3)cc2cccnc21 | 46.2%
24 | CCCCCn1c(C(=O)NC23CC4CC(CC(C4)C2)C3)nc2ccccc21 | 62.2%
25 | O=C(NC12CC3CC(CC(C3)C1)C2)c1cc2ncccc2[nH]1 | 38%
26 | CCCCCn1c(C(=O)NC23CC4CC(CC(C4)C2)C3)cc2ncccc21 | 50%
27 | O=C(NC12CC3CC(CC(C3)C1)C2)c1cc2cccnc2[nH]1 | 40.7%

target: T1, Cannabinoid receptor 1; assay: Antagonist activity at human CB1-receptor expressed in CHO-K1 cells coexpressing G-alpha16 pre-incubated for 10 mins and later treated with 100 nM CB-receptor agonist, CP55940 by Fluo-4-AM dye based calcium mobilization assay; assay type: cell-based; details: not given
Procedure, shortened: (§2)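 CHO-K1 cells stably co-expressing Gα16 and human CB1 or CB2, loaded with 2 μM fluo-4 AM in HBSS pH 7.4 at 37 °C for 45 min. Pre-incubated with compound for 10 min at room temperature, then CP55940 added at 100 nM. Peak calcium read over 60 s (ex 485/em 525 nm). Rimonabant positive control. Actives got eight-point curves in triplicate, sigmoidal fit for IC50.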

Row | SMILES | IC50
28 | CCCCCn1c(C(=O)NC23CC4CC(CC(C4)C2)C3)cc2cccnc21 | Not Active
29 | O=C(NC12CC3CC(CC(C3)C1)C2)c1cn(CCN2CCOCC2)c2ccncc12 | Not Active
30 | CCCCCn1c(C(=O)NC23CC4CC(CC(C4)C2)C3)cc2cnccc21 | Not Active
31 | O=C(NC12CC3CC(CC(C3)C1)C2)c1nc2ccccc2n1CCN1CCOCC1 | Not Active
32 | CCCCCn1c(C(=O)NC23CC4CC(CC(C4)C2)C3)nc2ccccc21 | Not Active
33 | O=C(NC12CC3CC(CC(C3)C1)C2)c1cc2ncccc2n1CCN1CCOCC1 | Not Active
34 | O=C(NC12CC3CC(CC(C3)C1)C2)c1cc2ncccc2[nH]1 | Not Active
35 | CCCCCn1c(C(=O)NC23CC4CC(CC(C4)C2)C3)cc2ncccc21 | Not Active
36 | O=C(NC12CC3CC(CC(C3)C1)C2)c1c[nH]c2ncccc12 | Not Active
37 | O=C(NC12CC3CC(CC(C3)C1)C2)c1c[nH]c2ccncc12 | Not Active
38 | O=C(NC12CC3CC(CC(C3)C1)C2)c1cc2cccnc2[nH]1 | Not Active

target: T2, Cannabinoid receptor 2; assay: Antagonist activity at human CB2-receptor expressed in CHO-K1 cells coexpressing G-alpha16 pre-incubated for 10 mins and later treated with 100 nM CB-receptor agonist, CP55940 by Fluo-4-AM dye based calcium mobilization assay; assay type: functional, cell-based; details: cho-k1; procedure, shortened: as §2

Row | SMILES | IC50
39 | CCCCCn1c(C(=O)NC23CC4CC(CC(C4)C2)C3)cc2cccnc21 | Not Active
40 | O=C(NC12CC3CC(CC(C3)C1)C2)c1cn(CCN2CCOCC2)c2ccncc12 | Not Active
41 | CCCCCn1c(C(=O)NC23CC4CC(CC(C4)C2)C3)cc2cnccc21 | Not Active
42 | CCCCCn1c(C(=O)NC23CC4CC(CC(C4)C2)C3)nc2ccccc21 | Not Active
43 | O=C(NC12CC3CC(CC(C3)C1)C2)c1cc2ncccc2n1CCN1CCOCC1 | Not Active
44 | O=C(NC12CC3CC(CC(C3)C1)C2)c1cc2ncccc2[nH]1 | Not Active
45 | CCCCCn1c(C(=O)NC23CC4CC(CC(C4)C2)C3)cc2ncccc21 | Not Active
46 | O=C(NC12CC3CC(CC(C3)C1)C2)c1c[nH]c2ccncc12 | Not Active
47 | O=C(NC12CC3CC(CC(C3)C1)C2)c1cc2cccnc2[nH]1 | Not Active

same assay, conditions: read-out: IC50

Row | SMILES | pIC50
48 | O=C(NC12CC3CC(CC(C3)C1)C2)c1nc2ccccc2n1CCN1CCOCC1 | 7.44
49 | O=C(NC12CC3CC(CC(C3)C1)C2)c1c[nH]c2ncccc12 | 5.19

target: T1, Cannabinoid receptor 1; assay: Agonist activity at human CB1-receptor expressed in CHO-K1 cells coexpressing G-alpha16 at 10 uM by Fluo-4-AM dye based calcium mobilization assay; assay type: cell-based; details: cho-k1, 10 µM; procedure, shortened: as §1

Row | SMILES | Activity
50 | CCCCCn1c(C(=O)NC23CC4CC(CC(C4)C2)C3)cc2cccnc21 | < 50%
51 | O=C(NC12CC3CC(CC(C3)C1)C2)c1cn(CCN2CCOCC2)c2ccncc12 | < 50%
52 | CCCCCn1c(C(=O)NC23CC4CC(CC(C4)C2)C3)cc2cnccc21 | < 50%
53 | O=C(NC12CC3CC(CC(C3)C1)C2)c1nc2ccccc2n1CCN1CCOCC1 | < 50%
54 | CCCCCn1c(C(=O)NC23CC4CC(CC(C4)C2)C3)nc2ccccc21 | < 50%
55 | O=C(NC12CC3CC(CC(C3)C1)C2)c1cc2ncccc2n1CCN1CCOCC1 | < 50%
56 | O=C(NC12CC3CC(CC(C3)C1)C2)c1cc2ncccc2[nH]1 | < 50%
57 | CCCCCn1c(C(=O)NC23CC4CC(CC(C4)C2)C3)cc2ncccc21 | < 50%
58 | O=C(NC12CC3CC(CC(C3)C1)C2)c1c[nH]c2ncccc12 | < 50%
59 | O=C(NC12CC3CC(CC(C3)C1)C2)c1c[nH]c2ccncc12 | < 50%
60 | O=C(NC12CC3CC(CC(C3)C1)C2)c1cc2cccnc2[nH]1 | < 50%

target: T2, Cannabinoid receptor 2; assay: Agonist activity at human CB2-receptor expressed in CHO-K1 cells coexpressing G-alpha16 at 10 uM by Fluo-4-AM dye based calcium mobilization assay; assay type: functional, cell-based; details: not given; procedure, shortened: as §1

Row | SMILES | Activity
61 | CCCCCn1c(C(=O)NC23CC4CC(CC(C4)C2)C3)cc2cccnc21 | > 50%
62 | O=C(NC12CC3CC(CC(C3)C1)C2)c1cn(CCN2CCOCC2)c2ccncc12 | < 50%
63 | CCCCCn1c(C(=O)NC23CC4CC(CC(C4)C2)C3)cc2cnccc21 | < 50%
64 | O=C(NC12CC3CC(CC(C3)C1)C2)c1nc2ccccc2n1CCN1CCOCC1 | < 50%
65 | CCCCCn1c(C(=O)NC23CC4CC(CC(C4)C2)C3)nc2ccccc21 | > 50%
66 | O=C(NC12CC3CC(CC(C3)C1)C2)c1cc2ncccc2n1CCN1CCOCC1 | < 50%
67 | O=C(NC12CC3CC(CC(C3)C1)C2)c1cc2ncccc2[nH]1 | > 50%
68 | CCCCCn1c(C(=O)NC23CC4CC(CC(C4)C2)C3)cc2ncccc21 | > 50%
69 | O=C(NC12CC3CC(CC(C3)C1)C2)c1c[nH]c2ncccc12 | < 50%
70 | O=C(NC12CC3CC(CC(C3)C1)C2)c1c[nH]c2ccncc12 | < 50%
71 | O=C(NC12CC3CC(CC(C3)C1)C2)c1cc2cccnc2[nH]1 | > 50%

target: T2, Cannabinoid receptor 2; assay: Antagonist activity at human CB2-receptor expressed in CHO-K1 cells coexpressing G-alpha16 at 10 uM pre-incubated for 10 mins and later treated with 100 nM CB-receptor agonist, CP55940 by Fluo-4-AM dye based calcium mobilization assay; assay type: functional, cell-based; details: not given; procedure, shortened: as §2

Row | SMILES | inhibition
72 | CCCCCn1c(C(=O)NC23CC4CC(CC(C4)C2)C3)cc2cccnc21 | < 50%
73 | O=C(NC12CC3CC(CC(C3)C1)C2)c1cn(CCN2CCOCC2)c2ccncc12 | < 50%
74 | CCCCCn1c(C(=O)NC23CC4CC(CC(C4)C2)C3)cc2cnccc21 | < 50%
75 | O=C(NC12CC3CC(CC(C3)C1)C2)c1nc2ccccc2n1CCN1CCOCC1 | > 50%
76 | CCCCCn1c(C(=O)NC23CC4CC(CC(C4)C2)C3)nc2ccccc21 | < 50%
77 | O=C(NC12CC3CC(CC(C3)C1)C2)c1cc2ncccc2n1CCN1CCOCC1 | < 50%
78 | O=C(NC12CC3CC(CC(C3)C1)C2)c1cc2ncccc2[nH]1 | < 50%
79 | CCCCCn1c(C(=O)NC23CC4CC(CC(C4)C2)C3)cc2ncccc21 | < 50%
80 | O=C(NC12CC3CC(CC(C3)C1)C2)c1c[nH]c2ncccc12 | > 50%
81 | O=C(NC12CC3CC(CC(C3)C1)C2)c1c[nH]c2ccncc12 | < 50%
82 | O=C(NC12CC3CC(CC(C3)C1)C2)c1cc2cccnc2[nH]1 | < 50%

target: T1, Cannabinoid receptor 1; assay: Antagonist activity at human CB1-receptor expressed in CHO-K1 cells coexpressing G-alpha16 at 10 uM pre-incubated for 10 mins and later treated with 100 nM CB-receptor agonist, CP55940 by Fluo-4-AM dye based calcium mobilization assay; assay type: cell-based; details: not given; procedure, shortened: as §2

Row | SMILES | inhibition at 10 µM
83 | CCCCCn1c(C(=O)NC23CC4CC(CC(C4)C2)C3)cc2cccnc21 | < 50%
84 | O=C(NC12CC3CC(CC(C3)C1)C2)c1cn(CCN2CCOCC2)c2ccncc12 | < 50%
85 | CCCCCn1c(C(=O)NC23CC4CC(CC(C4)C2)C3)cc2cnccc21 | < 50%
86 | O=C(NC12CC3CC(CC(C3)C1)C2)c1nc2ccccc2n1CCN1CCOCC1 | < 50%
87 | CCCCCn1c(C(=O)NC23CC4CC(CC(C4)C2)C3)nc2ccccc21 | < 50%
88 | O=C(NC12CC3CC(CC(C3)C1)C2)c1cc2ncccc2n1CCN1CCOCC1 | < 50%
89 | O=C(NC12CC3CC(CC(C3)C1)C2)c1cc2ncccc2[nH]1 | < 50%
90 | CCCCCn1c(C(=O)NC23CC4CC(CC(C4)C2)C3)cc2ncccc21 | < 50%
91 | O=C(NC12CC3CC(CC(C3)C1)C2)c1c[nH]c2ncccc12 | < 50%
92 | O=C(NC12CC3CC(CC(C3)C1)C2)c1c[nH]c2ccncc12 | < 50%
93 | O=C(NC12CC3CC(CC(C3)C1)C2)c1cc2cccnc2[nH]1 | < 50%

Source: ChEMBL document CHEMBL4373687, “Introducing nitrogen atoms to amidoalkylindoles: potent and selective cannabinoid type 2 receptor agonists with improved aqueous solubility” (Medchemcomm, 2019)
